From ChEMBL document CHEMBL1152599, “Synthesis and in vitro activities of new anticancer duplex drugs linking 2'-deoxy-5-fluorouridine (5-FdU) with 3'-C-ethynylcytidine (ECyd) via a phosphodiester bonding” (2009)

Key:
Type in all cases: functional
OVCAR-8 = assay: Anticancer activity against human OVCAR8 cells after 48 hrs by sulforhodamine B assay; conditions: OVCAR-8, 48 h
Summary of the method: (§1)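 NCI 60-cell-line anticancer screen. Each compound is tested at a minimum of five concentrations in 10-fold dilutions with 48 h drug exposure. Cell viability/growth is estimated by sulforhodamine B protein staining. GI50 is the log10 molar concentration giving 50% growth inhibition, read from the dose-response curves and mean graphs of the NCI data screening report. TGI was taken from double screens.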

UACC-62 = assay: Anticancer activity against human UACC62 cells after 48 hrs by sulforhodamine B assay; conditions: UACC-62, 48 h
Summary of the method: (§2)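 Tested in the NCI 60-human-tumour-cell-line screen. Compounds were applied at a minimum of five concentrations in 10-fold dilutions with 48 h exposure. Cell growth was estimated by sulforhodamine B protein staining. GI50 (log10 of molar concentration giving 50% growth inhibition) and TGI were read from the data sheets, dose-response curves and mean graphs. Some cell lines were screened twice.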

SF-539 = assay: Anticancer activity against human SF539 cells after 48 hrs by sulforhodamine B assay; conditions: SF-539, 48 h; summary of the method: as §1
MDA-N = assay: Anticancer activity against human MDA-N cells after 48 hrs by sulforhodamine B assay; summary of the method: as §1
T47D = assay: Anticancer activity against human T47D cells after 48 hrs by sulforhodamine B assay; summary of the method: as §2
CCRF-CEM = assay: Anticancer activity against human CCRF-CEM cells after 48 hrs by sulforhodamine B assay; summary of the method: as §1
COLO 205 = assay: Anticancer activity against human COLO205 cells after 48 hrs by sulforhodamine B assay; conditions: COLO 205, 48 h; summary of the method: as §1
LOX IMVI = assay: Anticancer activity against human LOXIMVI cells after 48 hrs by sulforhodamine B assay; summary of the method: as §1
SNB-19 = assay: Anticancer activity against human SNB19 cells after 48 hrs by sulforhodamine B assay; conditions: SNB-19, 48 h; summary of the method: as §1
SK-MEL-28 = assay: Anticancer activity against human SK-MEL-28 cells after 48 hrs by sulforhodamine B assay; conditions: SK-MEL-28, 48 h; summary of the method: as §1
M14 = assay: Anticancer activity against human M14 cells after 48 hrs by sulforhodamine B assay; conditions: M14, 48 h; summary of the method: as §1
MOLT-4 = assay: Anticancer activity against human MOLT4 cells after 48 hrs by sulforhodamine B assay; conditions: MOLT-4, 48 h; summary of the method: as §1
RXF 393 = assay: Anticancer activity against human RXF393 cells after 48 hrs by sulforhodamine B assay; conditions: RXF 393, 48 h; summary of the method: as §1
OVCAR-5 = assay: Anticancer activity against human OVCAR5 cells after 48 hrs by sulforhodamine B assay; conditions: OVCAR-5, 48 h; summary of the method: as §1
SK-OV-3 = assay: Anticancer activity against human SKOV3 cells after 48 hrs by sulforhodamine B assay; conditions: SK-OV-3, 48 h; summary of the method: as §1
NCI-H322M = assay: Anticancer activity against human NCI-H322M cells after 48 hrs by sulforhodamine B assay; summary of the method: as §1
NCI-H226 = assay: Anticancer activity against human NCI-H226 cells after 48 hrs by sulforhodamine B assay; conditions: NCI-H226, 48 h; summary of the method: as §1
U-251 = assay: Anticancer activity against human U251 cells after 48 hrs by sulforhodamine B assay; conditions: U-251, 48 h; summary of the method: as §2
A498 = assay: Anticancer activity against human A498 cells after 48 hrs by sulforhodamine B assay; conditions: A498, 48 h; summary of the method: as §1
UACC-257 = assay: Anticancer activity against human UACC257 cells after 48 hrs by sulforhodamine B assay; conditions: UACC-257, 48 h; summary of the method: as §2
OVCAR-4 = assay: Anticancer activity against human OVCAR4 cells after 48 hrs by sulforhodamine B assay; conditions: OVCAR-4, 48 h; summary of the method: as §1
PC-3 = assay: Anticancer activity against human PC3 cells after 48 hrs by sulforhodamine B assay; conditions: PC-3, 48 h; summary of the method: as §1
HCC 2998 = assay: Anticancer activity against human HCC2998 cells after 48 hrs by sulforhodamine B assay; conditions: HCC 2998, 48 h; summary of the method: as §1
OVCAR-3 = assay: Anticancer activity against human OVCAR-3 cells after 48 hrs by sulforhodamine B assay; conditions: OVCAR-3, 48 h; summary of the method: as §1
MDA-MB-231 = assay: Anticancer activity against human MDA-MB-231 cells after 48 hrs by sulforhodamine B assay; conditions: MDA-MB-231, 48 h; summary of the method: as §1
HCT-15 = assay: Anticancer activity against human HCT15 cells after 48 hrs by sulforhodamine B assay; conditions: HCT-15, 48 h; summary of the method: as §1
KM12 = assay: Anticancer activity against human KM12 cells after 48 hrs by sulforhodamine B assay; conditions: KM12, 48 h; summary of the method: as §1
MCF7 = assay: Anticancer activity against human MCF7 cells after 48 hrs by sulforhodamine B assay; conditions: MCF7, 48 h; summary of the method: as §1
SW-620 = assay: Anticancer activity against human SW620 cells after 48 hrs by sulforhodamine B assay; conditions: SW-620, 48 h; summary of the method: as §2
ACHN = assay: Anticancer activity against human ACHN cells after 48 hrs by sulforhodamine B assay; summary of the method: as §1
SR = assay: Anticancer activity against human SR cells after 48 hrs by sulforhodamine B assay; summary of the method: as §2
EKVX = assay: Anticancer activity against human EKVX cells after 48 hrs by sulforhodamine B assay; summary of the method: as §1
SNB-75 = assay: Anticancer activity against human SNB75 cells after 48 hrs by sulforhodamine B assay; conditions: SNB-75, 48 h; summary of the method: as §2
[1] = Anticancer activity against human […] cells after 48 hrs by sulforhodamine B assay; summary of the method: as §1
IGROV-1 = assay: Anticancer activity against human IGROV1 cells after 48 hrs by sulforhodamine B assay; conditions: IGROV-1, 48 h; summary of the method: as §1
SK-MEL-2 = assay: Anticancer activity against human SK-MEL-2 cells after 48 hrs by sulforhodamine B assay; conditions: SK-MEL-2, 48 h; summary of the method: as §1
MDA-MB-435 = assay: Anticancer activity against human MDA-MB-435 cells after 48 hrs by sulforhodamine B assay; conditions: MDA-MB-435, 48 h; summary of the method: as §1
NCI-H460 = assay: Anticancer activity against human NCI-H460 cells after 48 hrs by sulforhodamine B assay; conditions: NCI-H460, 48 h; summary of the method: as §1
K562 = assay: Anticancer activity against human K562 cells after 48 hrs by sulforhodamine B assay; conditions: K562, 48 h; summary of the method: as §1
DU-145 = assay: Anticancer activity against human DU145 cells after 48 hrs by sulforhodamine B assay; conditions: DU-145, 48 h; summary of the method: as §1
SN12C = assay: Anticancer activity against human SN12C cells after 48 hrs by sulforhodamine B assay; summary of the method: as §1
SF-268 = assay: Anticancer activity against human SF268 cells after 48 hrs by sulforhodamine B assay; conditions: SF-268, 48 h; summary of the method: as §1
CAKI-1 = assay: Anticancer activity against human Caki1 cells after 48 hrs by sulforhodamine B assay; conditions: CAKI-1, 48 h; summary of the method: as §1
SK-MEL-5 = assay: Anticancer activity against human SK-MEL-5 cells after 48 hrs by sulforhodamine B assay; conditions: SK-MEL-5, 48 h; summary of the method: as §1
UO-31 = assay: Anticancer activity against human UO31 cells after 48 hrs by sulforhodamine B assay; conditions: UO-31, 48 h; summary of the method: as §2
HOP-62 = assay: Anticancer activity against human HOP62 cells after 48 hrs by sulforhodamine B assay; conditions: HOP-62, 48 h; summary of the method: as §1
HL-60 = assay: Anticancer activity against human HL-60(TB) cells after 48 hrs by sulforhodamine B assay; conditions: HL-60, 48 h
Summary of the method: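 NCI 60-cell-line anticancer screen. Drugs tested at a minimum of five concentrations at 10-fold dilutions with 48 h exposure. Cell growth estimated by sulforhodamine B protein assay. GI50 is log10 of the molar concentration giving 50% growth inhibition, read from the screening data sheet, dose-response curves and mean graphs.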

NCI/ADR-RES = assay: Anticancer activity against human NCI/ADR-RES cells after 48 hrs by sulforhodamine B assay; summary of the method: as §1
NCI-H23 = assay: Anticancer activity against human NCI-H23 cells after 48 hrs by sulforhodamine B assay; conditions: NCI-H23, 48 h; summary of the method: as §1
TK-10 = assay: Anticancer activity against human TK10 cells after 48 hrs by sulforhodamine B assay; conditions: TK-10, 48 h; summary of the method: as §2
HT-29 = assay: Anticancer activity against human HT-29 cells after 48 hrs by sulforhodamine B assay; conditions: HT-29, 48 h; summary of the method: as §1
Malme-3M = assay: Anticancer activity against human MALME-3M cells after 48 hrs by sulforhodamine B assay; summary of the method: as §1
786-0 = assay: Anticancer activity against human 786-0 cells after 48 hrs by sulforhodamine B assay; conditions: 786-0, 48 h; summary of the method: as §1
NCI-H522 = assay: Anticancer activity against human NCI-H522 cells after 48 hrs by sulforhodamine B assay; conditions: NCI-H522, 48 h; summary of the method: as §1
HCT-116 = assay: Anticancer activity against human HCT116 cells after 48 hrs by sulforhodamine B assay; conditions: HCT-116, 48 h; summary of the method: as §1
BT-549 = assay: Anticancer activity against human BT549 cells after 48 hrs by sulforhodamine B assay; conditions: BT-549, 48 h; summary of the method: as §1
HOP-92 = assay: Anticancer activity against human HOP92 cells after 48 hrs by sulforhodamine B assay; conditions: HOP-92, 48 h; summary of the method: as §1
[2] = Anticancer activity against human Hs 578T cells after 48 hrs by sulforhodamine B assay; summary of the method: as §1
SF-295 = assay: Anticancer activity against human SF295 cells after 48 hrs by sulforhodamine B assay; conditions: SF-295, 48 h; summary of the method: as §1
A549 = assay: Anticancer activity against human A549 cells after 48 hrs by sulforhodamine B assay; conditions: A549, 48 h; summary of the method: as §1

## O=c1[nH]c(=O)n([C@H]2C[C@H](O)[C@@H](CO)O2)cc1F [FLOXURIDINE]
OVCAR-8
  GI50: 126 nM
UACC-62
  GI50: 39.8 nM
SF-539
  GI50: 3.98 nM
MDA-N
  GI50: 1260 nM
T47D
  GI50: 1260 nM
CCRF-CEM
  GI50: 6.31 nM
COLO 205
  GI50: 1580 nM
LOX IMVI
  GI50: 25.1 nM
SNB-19
  GI50: 2000 nM
SK-MEL-28
  GI50: 2000 nM
M14
  GI50: 158 nM
MOLT-4
  GI50: 39.8 nM
RXF 393
  GI50: 3.98 µM
OVCAR-5
  GI50: 6.31 µM
SK-OV-3
  GI50: 2000 nM
NCI-H322M
  GI50: 501 nM
NCI-H226
  GI50: 10 µM
U-251
  GI50: 126 nM
A498
  GI50: 1260 nM
UACC-257
  GI50: 3.16 µM
OVCAR-4
  GI50: 10 µM
PC-3
  GI50: 316 nM
HCC 2998
  GI50: 1 nM
OVCAR-3
  GI50: 2510 nM
MDA-MB-231
  GI50: 3.98 µM
HCT-15
  GI50: 2000 nM
KM12
  GI50: 6.31 µM
MCF7
  GI50: 6.31 nM
SW-620
  GI50: 10 µM
ACHN
  GI50: 31.6 nM
SR
  GI50: 12.6 nM
EKVX
  GI50: 10 µM
SNB-75
  GI50: 200 nM
[1]
  GI50: 794 nM
IGROV-1
  GI50: 2510 nM
SK-MEL-2
  GI50: 10 µM
MDA-MB-435
  GI50: 3.16 µM
NCI-H460
  GI50: 2 nM
K562
  GI50: 794 nM
DU-145
  GI50: 251 nM
SN12C
  GI50: 200 nM
SF-268
  GI50: 12.6 nM
CAKI-1
  GI50: 31.6 nM
SK-MEL-5
  GI50: 200 nM
UO-31
  GI50: 126 nM
HOP-62
  GI50: 25.1 nM
HL-60
  GI50: 200 nM
NCI/ADR-RES
  GI50: 1260 nM
NCI-H23
  GI50: 501 nM
TK-10
  GI50: 5.01 µM
HT-29
  GI50: 2510 nM
Malme-3M
  GI50: 7.94 µM
786-0
  GI50: 100 nM
NCI-H522
  GI50: 2510 nM
HCT-116
  GI50: 126 nM
BT-549
  GI50: 1000 nM
HOP-92
  GI50: 794 nM
[2]
  GI50: 3.98 µM
SF-295
  GI50: 39.8 nM
A549
  GI50: 12.6 nM
